Compound activity (PubChem)
TROY NFkB inh: blocks TROY-dependent signaling in reporter cells. inhibition, % at 10 µM. hit rate 0.98% among 360,000. Q293 LMP1-TROYcd NF-kB luciferase reporter, 4 h;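 active = compounds whose plate-normalised and pattern-corrected inhibition of the luciferase reporter signal at the single screening dose is 50% or more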
CaV13 FRET inh: Primary screen for inhibitors of IQ motif and Ca2+-dependent inactivation inhibitor domain binding in CACNA1D, Förster resonance energy transfer in living cells, …. hit rate 0.098% among 340,000. HEK cells, CFP/YFP FRET ICDI-IQ, plate reader, 10 min; percent FRET-ratio fall versus neutral wells. inhibition, % at 12.3 µM. AID 743397;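 active = mean replicate inhibition of at least 30% and at least 1% of replicates passing that level; inconclusive = only one of the two criteria is met; inactive = neither criterion is met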
Xi reactivation: X-chromosome reactivation activator. XiGFP mouse fibroblasts, % GFP-positive cells imaging, 3 d; cells co-treated with 5-aza-dC sensitizer; scaled so ellipticine positive control = 100%. hit rate 0.055% among 360,000. activation, % at 7.58 µM. AID 743238;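 active = mean normalized replicate activation at least 10% and every replicate at or above 10%; inconclusive = only one of the two criteria met; inactive = mean below 10% and not all replicates reach 10%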
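Assay system: SV40-immortalized XiGFP fibroblast cells, line 68-5-11; buffer or medium: DMEM plus 5-aza-dC sensitizer; compound: one concentration, pinned; timing: compounds 3 days, fix/stain 15 min at room temperature; benchmarks: positive control ellipticine, 6 µM final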
TWEAK-Fn14 inh: blocks TWEAK-Fn14 interaction in a reporter cell assay; TWEAK-stimulated Fn14 reporter cells, luciferase luminescence, 8 h; inhibition, % at 10 µM; hit rate 2% among 360,000; in the data active = inhibition above about 50%
LGR2 antag: Drosophila LGR2 receptor signaling inhibition. HEK293 LGR2, CRE-luciferase, bursicon-stimulated, 4 h. inhibition, % at 9.99 µM. hit rate 0.35% among 380,000. AID 720647;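 active = drop in luminescence signal, shown as inhibition above about 50% in the replicate tests, limit read from the data, passing the limit was not always enough; inconclusive = probably only some replicates passing the limit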;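 note: agonist challenge used bursicon conditioned medium at about half maximal strength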
Of the large screens only hits and unclear results are named; the others gave an inactive call. In the library only some 2% were active in any assay of this set; here they are far more common.

COC(=O)C1=C(C(=O)OC)SC2(S1)C(C(=O)OC)=C(C(=O)OC)Sc1c2ssc1=O	TWEAK-Fn14 inh 58.5
O=C1NC(=O)N(c2ccccc2)C(=O)/C1=C/C=C/c1ccco1	none
O=C(Nc1ccncc1)c1cccn(Cc2ccccc2)c1=O	TWEAK-Fn14 inh 50.0
C[C@H]1CC[C@@H]2[C@@H](C)[C@H]3[C@H](C[C@H]4[C@@H]5CC=C6C[C@@H](O[C@@H]7O[C@H](CO)[C@H](O)[C@H](O[C@@H]8O[C@H](CO)[C@@H](O)[C@H](O)[C@H]8O)[C@H]7O[C@@H]7O[C@@H](C)[C@H](O)[C@@H](O)[C@H]7O)CC[C@]6(C)[C@H]5CC[C@]34C)N2C1	none (no result: CaV13 FRET inh, Xi reactivation)
O=C(O)[C@@H]1[C@@H](CO)[C@@H]2Cn3c(ccc(-c4cncnc4)c3=O)[C@H]1N2C(=O)NC1CCCC1	none (no result: TROY NFkB inh, CaV13 FRET inh, TWEAK-Fn14 inh)
COc1ccc(-c2ccc([C@H]3[C@@H](CO)N4CCCCN(C(=O)Cc5ccccc5)C[C@@H]34)cc2)cc1	none (no result: TROY NFkB inh, CaV13 FRET inh, TWEAK-Fn14 inh)
CCC1CN2CCc3cc(OC)c(OC)cc3C2CC1CC1NCCc2c1[nH]c1ccc(O)cc21 (stereo not drawn)	TROY NFkB inh 84.8, TWEAK-Fn14 inh 99.1, LGR2 antag 100.1
CCOC(=O)[C@]12Cc3cc(OC)ccc3[C@H]1N(CC(=O)OC)C(=O)c1ccccc12	none
CCOC(=O)[C@]12Cc3ccc(C)cc3[C@H]1N(C1CCCCC1)C(=O)c1ccccc12	TROY NFkB inh 50.5, TWEAK-Fn14 inh 91.9, LGR2 antag 52.9
COCCNC(=O)c1c(N)n(CCC(C)C)c2nc3ccccc3nc12	TROY NFkB inh 73.4 (no result: Xi reactivation, LGR2 antag)
CNc1cc(Cl)c2nonc2c1[N+](=O)[O-]	TROY NFkB inh 88.9, LGR2 antag 104.2
Clc1ccc(C(c2ccc(Cl)cc2)n2cc[n+](CC(OCc3ccc(Cl)cc3Cl)c3ccc(Cl)cc3Cl)c2)cc1 (stereo not drawn)	TROY NFkB inh 79.5, TWEAK-Fn14 inh 76.7, LGR2 antag 86.6
COC(=O)[C@H]1[C@H](CO)[C@H]2Cn3c(ccc(-c4ccccc4)c3=O)[C@@H]1N2CC1CCCCC1	none (no result: TROY NFkB inh, CaV13 FRET inh, TWEAK-Fn14 inh)
O=C(c1cccc([N+](=O)[O-])c1)C12CN3CN(CN(C3)C1)C2	none
COc1cc(/C=C/[N+](=O)[O-])ccc1OC(=O)c1cccnc1	TROY NFkB inh 65.9 (no result: LGR2 antag)
c1cc(-c2ccc(C3[C@H]4CNC[C@@H]3N4CC3CC3)cc2)ccn1 (stereo partly drawn)	none (no result: TROY NFkB inh, CaV13 FRET inh, TWEAK-Fn14 inh)
CC(C)CCn1c(N)c(C(=O)NCc2cccs2)c2nc3ccccc3nc21	TROY NFkB inh 67.8, TWEAK-Fn14 inh 63.1 (no result: Xi reactivation)
N=Cc1c(O)n(-c2ccc(C34CC5CC(CC(C5)C3)C4)cc2)c(=O)[nH]c1=O	TROY NFkB inh 53.5, TWEAK-Fn14 inh 67.5
CCCCCN1C(=O)c2cc(OC)ccc2[C@@]2(C(=O)OCC)Cc3cc(OC)ccc3[C@@H]12	TWEAK-Fn14 inh 62.2
COCCNC(=O)c1c(NC(=O)c2ccc(Br)o2)n(Cc2ccccc2)c2nc3ccccc3nc12	TROY NFkB inh 68.1, TWEAK-Fn14 inh 58.0
C[C@@H]1CN([C@@H](C)CO)C(=O)c2c(c3ccccc3n2C)-c2ccccc2CO[C@H]1CN(C)C(=O)Oc1ccccc1	none (no result: TROY NFkB inh, CaV13 FRET inh, TWEAK-Fn14 inh)
Nc1c(C(=O)OCC2CCCO2)c2nc3ccccc3nc2n1Cc1cccs1 (stereo not drawn)	TROY NFkB inh 68.2 (no result: CaV13 FRET inh, Xi reactivation, LGR2 antag)
CCCC#Cc1ccc([C@@H]2[C@H]3CN(C(=O)Cc4ccccn4)CCCCN3[C@H]2CO)cc1	none (no result: TROY NFkB inh, CaV13 FRET inh, TWEAK-Fn14 inh)
O=C(Cc1ccccc1)N1CCCCN2[C@@H](CO)[C@H](c3ccc(C#CC4(O)CCCC4)cc3)[C@@H]2C1	none (no result: TROY NFkB inh, CaV13 FRET inh, TWEAK-Fn14 inh)
C[C@]12CC[C@H]3[C@@H](CCC4=CC(=O)CC[C@@H]43)[C@@H]1CC[C@@H]2O	none (no result: CaV13 FRET inh, Xi reactivation)
C[C@H]1[C@@H](OS(=O)(=O)O)C[C@@H]2C[C@H]([C@@H](O)c3cc(=O)[nH]c(=O)[nH]3)NC3=NC[C@H]1N32	TWEAK-Fn14 inh 59.6 (no result: CaV13 FRET inh, Xi reactivation, LGR2 antag)
Cc1cccc(S(=O)(=O)N2[C@@H]3Cn4c(ccc(-c5ccncc5)c4=O)[C@H]2[C@@H](C(=O)O)[C@@H]3CO)c1	none (no result: TROY NFkB inh, CaV13 FRET inh, TWEAK-Fn14 inh)
CCOC(=O)[C@]12Cc3cc(C)ccc3[C@H]1N(CCC(=O)OC)C(=O)c1ccccc12	LGR2 antag 52.8
